Our source for the IC50 and Activity values is ChEMBL document CHEMBL4052611, “Opportunistic Sampling of Roadkill as an Entry Point to Accessing Natural Products Assembled by Bacteria Associated with Non-anthropoidal Mammalian Microbiomes” (J Nat Prod, 2017).

In series [1] the test system is Candida albicans. The experiment in a line: Antibiofilm activity against Candida albicans SC5314 after 48 hrs by XTT assay. The following applies: SC5314, 48 h. Format: functional. The gist of the method: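 SC5314 grown overnight in BHI at 37 °C, then washed in PBS and resuspended in RPMI-1640 buffered to pH 7.0 with 0.17 M MOPS. Cells at 2.5×10^3 cells mL^-1 were incubated 48 h at 37 °C with compounds (2 mM DMSO stocks; DMSO ≤2% v/v final). Wells were washed twice with PBS and refilled with fresh medium. Biofilm was read by XTT (0.1 mg mL^-1, 1 h, 37 °C) at A492. Triplicate, three separate occasions.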

Series [2] has as its system Candida albicans. The experiment in a line: Induction of cell killing in Candida albicans SC5314 up to 100 uM after 48 hrs by XTT assay. The gist of the method: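 Growth assay based on CLSI M27-A3, modified. SC5314 was precultured overnight in BHI at 37 °C, washed in PBS (pH 7.4) and resuspended at 2.5×10^3 cells mL^-1 in RPMI-1640/MOPS (pH 7.0). Compounds came from 2 mM DMSO stocks (DMSO ≤2% v/v final). After 48 h at 37 °C, viability was read by XTT (0.1 mg mL^-1, 1 h) at A492. MIC = lowest concentration giving ≥85% loss of metabolic activity. Triplicate, three occasions.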
In general terms: Tetrazolium dyes change colour on reduction, which living cells bring about.

`CCCCC[C@@H]1CC(=O)N[C@H](CC(C)C)C(=O)N[C@@H](CO)C(=O)N[C@@H]([C@@H](C)O)C(=O)N[C@H](Cc2ccccc2)C(=O)N[C@@H]([C@@H](C)CC)C(=O)O1` yielded an IC50 in the series with Candida albicans [1] of 13.4 µM. The Activity entry with Candida albicans [2] was “Non-Toxic”.

The compound `CCCCCCC[C@@H]1CC(=O)N[C@H](CC(C)C)C(=O)N[C@@H](CO)C(=O)N[C@@H]([C@@H](C)O)C(=O)N[C@H](Cc2ccc(O)cc2)C(=O)N[C@@H]([C@@H](C)CC)C(=O)O1` displayed an IC50 with Candida albicans [1] of 29.2 µM. Further, in the series with Candida albicans [2], the Activity result is reported as “Non-Toxic”.

Consider `CCCCCCC[C@@H]1CC(=O)N[C@H](CC(C)C)C(=O)N[C@@H](CO)C(=O)N[C@@H]([C@@H](C)O)C(=O)N[C@H](Cc2ccccc2)C(=O)N[C@@H]([C@@H](C)CC)C(=O)O1`, for which half-maximal inhibition in the series with Candida albicans [1] (IC50) required 7.7 µM. Also, the Activity entry in the series with Candida albicans [2] is given as “Non-Toxic”.

For the compound `CCCCCCC[C@@H]1CC(=O)N[C@H](CC(C)C)C(=O)N[C@@H](CO)C(=O)N[C@@H]([C@@H](C)O)C(=O)N[C@H](Cc2ccccc2)C(=O)N[C@@H](C(C)C)C(=O)O1`, the IC50 in the series with Candida albicans [1] was found to be 59.8 µM. Also, the Activity result in the series with Candida albicans [2] is recorded as “Non-Toxic”.

For orientation: IC50 means the point on the concentration scale where inhibition reaches its midpoint. Low readings indicate greater potency in that assay, high ones weaker potency in that assay.
